Assay results as given in ChEMBL document CHEMBL1133577, “Design and synthesis of piperazine-based matrix metalloproteinase inhibitors” (J Med Chem, 2000).

Key:
Matrilysin = target: T1, Matrilysin (Homo sapiens, UniProt P09237); assay: In vitro inhibitory activity against matrix metalloprotease-7 (MMP-7)
T1 sequence (P09237 whole entry): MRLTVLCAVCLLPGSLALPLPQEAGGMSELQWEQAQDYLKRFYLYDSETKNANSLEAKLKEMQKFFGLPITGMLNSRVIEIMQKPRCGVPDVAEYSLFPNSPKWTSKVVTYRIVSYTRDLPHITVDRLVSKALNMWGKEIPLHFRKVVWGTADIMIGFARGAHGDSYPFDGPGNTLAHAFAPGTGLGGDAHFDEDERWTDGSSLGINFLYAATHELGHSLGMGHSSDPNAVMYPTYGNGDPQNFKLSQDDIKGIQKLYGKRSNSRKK
Outline: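 MMP-7 supplied as active enzyme. It was incubated with 8 µM […] in 50 mM Tris-HCl pH 7.5, 10 mM CaCl2, 0.15 M NaCl, 0.05% Brij for 20-30 min at 37 °C with varying inhibitor. The reaction was quenched with 50 mM EDTA and fluorescence read at ex 328/em 393 nm. Activity is expressed as % of uninhibited control, triplicates; IC50 from 4-parameter logistic fit.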

[1] = target: Matrix metalloproteinase-9 (Homo sapiens, UniProt P14780); assay: In vitro inhibitory activity against matrix metalloprotease-9 (MMP-9)
Chain of Matrix metalloproteinase-9 (P14780 whole entry): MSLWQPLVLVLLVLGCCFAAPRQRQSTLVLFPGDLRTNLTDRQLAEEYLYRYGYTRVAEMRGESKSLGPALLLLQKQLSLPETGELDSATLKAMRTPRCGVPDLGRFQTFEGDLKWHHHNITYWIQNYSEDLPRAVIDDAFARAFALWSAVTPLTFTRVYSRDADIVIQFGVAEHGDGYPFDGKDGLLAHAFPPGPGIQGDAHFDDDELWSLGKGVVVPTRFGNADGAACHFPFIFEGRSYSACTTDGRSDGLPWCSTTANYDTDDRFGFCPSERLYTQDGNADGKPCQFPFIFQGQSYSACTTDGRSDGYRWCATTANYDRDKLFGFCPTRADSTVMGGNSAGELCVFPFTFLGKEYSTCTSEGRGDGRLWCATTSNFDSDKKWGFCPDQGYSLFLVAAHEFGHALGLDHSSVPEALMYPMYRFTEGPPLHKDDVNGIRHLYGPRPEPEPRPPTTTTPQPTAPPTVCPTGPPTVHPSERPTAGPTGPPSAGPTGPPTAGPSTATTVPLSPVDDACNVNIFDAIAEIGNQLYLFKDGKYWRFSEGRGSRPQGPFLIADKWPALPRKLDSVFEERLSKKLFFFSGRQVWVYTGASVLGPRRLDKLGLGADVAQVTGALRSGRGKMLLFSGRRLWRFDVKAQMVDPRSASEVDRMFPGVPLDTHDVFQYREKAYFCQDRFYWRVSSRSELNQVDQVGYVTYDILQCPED

Stromelysin-1 = Stromelysin-1 (Homo sapiens, UniProt P08254); assay: In vitro inhibitory activity against matrix metalloprotease-3 (MMP-3)
Chain of Stromelysin-1 (P08254 whole entry): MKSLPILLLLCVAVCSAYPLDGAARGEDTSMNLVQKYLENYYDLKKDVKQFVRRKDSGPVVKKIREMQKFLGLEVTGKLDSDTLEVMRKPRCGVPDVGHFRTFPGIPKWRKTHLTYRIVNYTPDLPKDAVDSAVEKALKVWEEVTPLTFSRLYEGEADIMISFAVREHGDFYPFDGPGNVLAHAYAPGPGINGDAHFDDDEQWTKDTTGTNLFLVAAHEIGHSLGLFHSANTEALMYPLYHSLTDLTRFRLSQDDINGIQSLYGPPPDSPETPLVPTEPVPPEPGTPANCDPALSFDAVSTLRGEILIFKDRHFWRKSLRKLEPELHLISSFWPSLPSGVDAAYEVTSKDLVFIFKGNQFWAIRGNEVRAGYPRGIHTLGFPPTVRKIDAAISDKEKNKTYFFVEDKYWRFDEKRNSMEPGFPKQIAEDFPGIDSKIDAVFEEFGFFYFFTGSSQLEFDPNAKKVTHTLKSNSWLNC

Interstitial collagenase = target: T2, Interstitial collagenase (Homo sapiens, UniProt P03956); assay: In vitro inhibitory activity against matrix metalloprotease-1 (MMP-1)
T2 sequence (P03956 whole entry): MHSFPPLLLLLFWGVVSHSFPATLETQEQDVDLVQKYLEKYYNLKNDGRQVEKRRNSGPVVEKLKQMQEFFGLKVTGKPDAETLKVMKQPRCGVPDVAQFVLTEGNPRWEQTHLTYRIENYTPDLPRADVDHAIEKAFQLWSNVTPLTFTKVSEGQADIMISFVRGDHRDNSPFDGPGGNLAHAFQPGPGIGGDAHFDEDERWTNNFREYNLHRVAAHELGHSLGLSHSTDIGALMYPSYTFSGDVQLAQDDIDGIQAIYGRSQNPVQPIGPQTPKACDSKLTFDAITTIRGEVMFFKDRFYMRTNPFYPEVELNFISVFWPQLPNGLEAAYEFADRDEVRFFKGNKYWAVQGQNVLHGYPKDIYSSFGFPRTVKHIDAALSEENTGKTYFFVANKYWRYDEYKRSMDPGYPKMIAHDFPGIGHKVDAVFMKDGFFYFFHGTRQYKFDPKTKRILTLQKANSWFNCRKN

Collagenase 3 = Collagenase 3 (Homo sapiens, UniProt P45452); assay: In vitro inhibitory activity against matrix metalloprotease-13 (MMP-13)

| SMILES | IC50 (Matrilysin) | IC50 [1] | IC50 (Stromelysin-1) | IC50 (Interstitial collagenase) | IC50 (Collagenase 3) |
| --- | --- | --- | --- | --- | --- |
| COc1ccc(S(=O)(=O)N2CCN(c3nc(-c4ccccc4)cs3)CC2C(=O)NO)cc1 (stereo unspecified) | 3290 nM | 28 nM | 11 nM | 325 nM |  |
| COc1ccc(S(=O)(=O)N2CCN(S(C)(=O)=O)CC2C(=O)NO)cc1 (stereo unspecified) | 483 nM | 0.6 nM | 3.5 nM | 8 nM | 1 nM |
| COc1ccc(S(=O)(=O)N2CCN(C(=O)c3cccnc3)CC2C(=O)NO)cc1 (stereo unspecified) | 27700 nM | 32 nM | 184 nM | 994 nM | 57 nM |
| COc1ccc(S(=O)(=O)N2CCN(C(=O)N(C)Cc3ccccc3)CC2C(=O)NO)cc1 (stereo unspecified) |  |  | 38 nM | 322 nM | 1.8 nM |
| CCCN(CC1CC1)C(=O)N1CCN(S(=O)(=O)c2ccc(OC)cc2)C(C(=O)NO)C1 (stereo unspecified) | 2090 nM |  | 65 nM |  | 1.1 nM |
| CCCCCCN(C)C(=O)N1CCN(S(=O)(=O)c2ccc(Br)cc2)C(C(=O)NO)C1 (stereo unspecified) | 1200 nM | 13 nM | 175 nM | 87 nM | 4.5 nM |
| COc1ccc(S(=O)(=O)N2CCN(C(=O)Nc3cccc(OC)c3)CC2C(=O)NO)cc1 (stereo unspecified) | 1100 nM | 4.1 nM | 13 nM | 80 nM | 2.8 nM |
| COc1ccc(S(=O)(=O)N2CCN(C(=O)c3ccno3)CC2C(=O)NO)cc1 (stereo unspecified) |  |  | 147 nM | 62 nM |  |
| COc1ccc(S(=O)(=O)N2CCN(C(=O)OC(C)(C)C)CC2C(=O)NO)cc1 (stereo unspecified) | 1460 nM | 2.3 nM | 60 nM | 81 nM |  |
| COc1ccc(S(=O)(=O)N2CCN(C(=O)N3CCN(C)CC3)CC2C(=O)NO)cc1 (stereo unspecified) | 2690 nM | 5 nM | 114 nM | 354 nM | 4.1 nM |
| COc1ccc(S(=O)(=O)N2CCN(C(=O)[C@@H](O)C(C)C)CC2C(=O)NO)cc1 (stereo partly specified) | 1690 nM | 4.4 nM | 60 nM | 227 nM | 1 nM |
| COc1ccc(S(=O)(=O)N2CCN(C(=S)NCc3ccccc3)CC2C(=O)NO)cc1 (stereo unspecified) | 401 nM | 6.6 nM | 41 nM | 68 nM |  |
| COc1ccc(S(=O)(=O)N2CCN(Cc3ccccc3)CC2C(=O)NO)cc1 (stereo unspecified) | 14000 nM | 7.6 nM | 75 nM | 324 nM | 8 nM |
| CCCCCCNC(=O)N1CCN(S(=O)(=O)c2ccc(OC)cc2)C(C(=O)NO)C1 (stereo unspecified) | 497 nM | 2.6 nM | 28 nM | 30 nM | 1.4 nM |
| CCCCCCN(C)C(=O)N1CCN(S(=O)(=O)c2ccc(OC)cc2)C(C(=O)NO)C1 (stereo unspecified) | 3240 nM | 6 nM | 4.3 nM | 71 nM | 1.9 nM |
| COc1ccc(S(=O)(=O)N2CCN(C)CC2C(=O)NO)cc1 (stereo unspecified) | 10000 nM | 25 nM | 269 nM |  | 21 nM |
| COc1ccc(S(=O)(=O)N2CCN(C(=O)c3ccco3)CC2C(=O)NO)cc1 (stereo unspecified) | 642 nM | 1.6 nM | 7.5 nM | 25 nM | 2.5 nM |
| COc1ccc(S(=O)(=O)N2CCNCC2C(=O)NO)cc1 (stereo unspecified) |  | 6.9 nM |  |  |  |
| COc1ccc(S(=O)(=O)N2CCN(C(=O)OCc3cccnc3)CC2C(=O)NO)cc1 (stereo unspecified) | 502 nM | 1.9 nM | 8.9 nM | 18 nM | 1 nM |
| CCCCCCN1CCN(S(=O)(=O)c2ccc(OC)cc2)C(C(=O)NO)C1 (stereo unspecified) | 15700 nM | 17 nM | 71 nM | 996 nM | 4.2 nM |

| SMILES | IC50 (Matrilysin) | IC50 [1] | IC50 (Stromelysin-1) | IC50 (Interstitial collagenase) | IC50 (Collagenase 3) |
| --- | --- | --- | --- | --- | --- |
| COc1ccc(S(=O)(=O)N2CCN(S(=O)(=O)c3sc(N)nc3C)CC2C(=O)NO)cc1 (stereo unspecified) | 1280 nM | 2.1 nM | 2.5 nM | 31 nM | 2 nM |
| COc1ccc(S(=O)(=O)N2CCN(C(=O)c3cccs3)CC2C(=O)NO)cc1 (stereo unspecified) | 710 nM | 1.3 nM | 15 nM | 68 nM | 1.9 nM |
| COc1ccc(S(=O)(=O)N2CCN(C(=O)c3c(-c4ccccc4)noc3C)CC2C(=O)NO)cc1 (stereo unspecified) | 22100 nM | 22 nM | 410 nM | 1320 nM | 27 nM |
| COc1ccc(S(=O)(=O)N2CCN(C(=O)c3ccccc3)CC2C(=O)NO)cc1 (stereo unspecified) | 1520 nM |  | 66 nM | 81 nM |  |
| COc1ccc(S(=O)(=O)N2CCN(C(=O)N3CCOCC3)CC2C(=O)NO)cc1 (stereo unspecified) | 4350 nM | 8.3 nM | 124 nM | 228 nM | 54 nM |
| COc1ccc(S(=O)(=O)N2CCN(C(=O)c3snnc3C)CC2C(=O)NO)cc1 (stereo unspecified) | 6090 nM | 17 nM | 173 nM | 1060 nM | 21 nM |
| COc1ccc(S(=O)(=O)N2CCN(C(=O)N3CCCCCC3)CC2C(=O)NO)cc1 (stereo unspecified) | 2690 nM |  | 54 nM | 158 nM | 2.9 nM |
| COc1ccc(S(=O)(=O)N2CCN(C(=O)NCCc3ccccc3)CC2C(=O)NO)cc1 (stereo unspecified) | 824 nM | 3.6 nM | 27 nM | 70 nM |  |
| COc1ccc(S(=O)(=O)N2CCN(C(=O)C3CCCCC3)CC2C(=O)NO)cc1 (stereo unspecified) | 2170 nM | 1.8 nM | 27 nM | 219 nM | 1.5 nM |
| COc1ccc(S(=O)(=O)N2CCN(C(=O)NCc3ccccc3)CC2C(=O)NO)cc1 (stereo unspecified) | 416 nM | 3.8 nM | 17 nM | 99 nM | 2.4 nM |
| COc1ccc(S(=O)(=O)N2CCN(C(=O)COc3ccccc3)CC2C(=O)NO)cc1 (stereo unspecified) | 908 nM | 3 nM | 9.5 nM | 92 nM |  |
| COc1ccc(S(=O)(=O)N2CCN(C(=O)c3ccc(-c4ccccc4)cc3)CC2C(=O)NO)cc1 (stereo unspecified) | 931 nM |  | 23 nM | 43 nM | 0.9 nM |
| COc1ccc(S(=O)(=O)N2CCN(C(=O)OCc3ccccc3)CC2C(=O)NO)cc1 (stereo unspecified) | 232 nM | 1.9 nM |  | 24 nM | 1.3 nM |
| COc1ccc(S(=O)(=O)N2CCN(C(C)=O)CC2C(=O)NO)cc1 (stereo unspecified) | 821 nM | 1.8 nM | 18 nM | 73 nM | 1 nM |
| COc1ccc(S(=O)(=O)N2CCN(S(=O)(=O)c3c(C)noc3C)CC2C(=O)NO)cc1 (stereo unspecified) | 1020 nM | 2.4 nM | 3.2 nM | 54 nM | 1.3 nM |
| COc1ccc(S(=O)(=O)N2CCN(C(N)=O)CC2C(=O)NO)cc1 (stereo unspecified) | 537 nM | 2.3 nM | 20 nM | 115 nM | 3.6 nM |
| CCOCCCOC(=O)N1CCN(S(=O)(=O)c2ccc(OC)cc2)C(C(=O)NO)C1 (stereo unspecified) | 483 nM | 0.6 nM | 5.3 nM | 22 nM | 0.7 nM |
| COCCN(CCOC)C(=O)N1CCN(S(=O)(=O)c2ccc(Br)cc2)C(C(=O)NO)C1 (stereo unspecified) | 1130 nM | 20 nM | 385 nM | 49 nM | 3.2 nM |
| CCCCCC(=O)N1CCN(S(=O)(=O)c2ccc(OC)cc2)C(C(=O)NO)C1 (stereo unspecified) | 787 nM |  | 39 nM | 115 nM |  |
| COc1ccc(S(=O)(=O)N2CCN(S(=O)(=O)c3ccc(OC)cc3)C(C(=O)NO)C2)cc1 (stereo unspecified) | 1890 nM | 1.2 nM | 13 nM | 60 nM | 1.3 nM |
